Assay results published in ChEMBL document CHEMBL5303300, “EUbOPEN Chemogenomics Library - Multiplex” (2023).
Values joined by “and” are separate entries in the source; they are usually repeats but may differ in a detail not shown here. Identical values can stand only once.

Columns and labels:
Assay type in all cases: toxicity, cell-based
[1] = system: HEK-293T; experiment: Multiplex assay against HEK293T; settings: human, number of replicates 2
Outline: (§1)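 Four dyes were applied at seeding to live cells: Hoechst33342, BioTracker Green Microtubule Cytoskeleton Dye, MitoTracker Red and Annexin V Alexa Fluor 680. Imaging after compound addition used a CQ1 microscope at 37°C and 5% CO2. CellPathfinder machine-learning gating then sorted cells into Hoechst high-intensity objects or normal cells, normal cells into healthy, pyknosed or fragmented nuclei, and pyknosed cells into mitotic or apoptotic, with tubulin, mitochondrial-mass and membrane-permeability phenotypes given as per cents of healthy-nucleus cells.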

[2] = system: Fibroblast; experiment: Multiplex assay against human fibroblast; settings: number of replicates 2; outline: as §1
[3] = system: U2OS; experiment: Multiplex assay against U2OS; settings: human, number of replicates 2; outline: as §1
[4] = 12 h, 1 µM, compound concentration 1 uM
[5] = 12 h, 10 µM, compound concentration 10 uM
[6] = 24 h, 1 µM, compound concentration 1 uM
[7] = 24 h, 10 µM, compound concentration 10 uM
[8] = 48 h, 1 µM, compound concentration 1 uM
[9] = 48 h, 10 µM, compound concentration 10 uM

O=C(Nc1ccnc(NC(=O)C2CC2)c1)c1c(Cl)cccc1Cl
Population Apoptotic (%) [1, 4]: 42% and 49%
Population Fragmented Nuclei (%) [1, 4]: 3% and 2%
Population Healthy Nuclei (%) [1, 4]: 81% and 83%
Population Hoechst High Intensity Objects (%) [1, 4]: 9% and 5%
Population Membrane Permeable-Phenotype (%) [1, 4]: 3% and 7%
Population Mitochondria Different-Phenotype (%) [1, 4]: 11% and 10%
Population Mitotic Cells (%) [1, 4]: 57% and 50%
Population Normal (%) [1, 4]: 90% and 94%
Population Pyknosed Nuclei (%) [1, 4]: 15% and 14%
Population Tubulin-Different-Phenotype (%) [1, 4]: 43% and 37%
Total Cell Count [1, 4]: 735 and 602
Population Apoptotic (%) [1, 5]: 55% and 57%
Population Fragmented Nuclei (%) [1, 5]: 3% and 2%
Population Healthy Nuclei (%) [1, 5]: 92% and 91%
Population Hoechst High Intensity Objects (%) [1, 5]: 3%
Population Membrane Permeable-Phenotype (%) [1, 5]: 5% and 3%
Population Mitochondria Different-Phenotype (%) [1, 5]: 8% and 9%
Population Mitotic Cells (%) [1, 5]: 44% and 42%
Population Normal (%) [1, 5]: 96%
Population Pyknosed Nuclei (%) [1, 5]: 3% and 5%
Population Tubulin-Different-Phenotype (%) [1, 5]: 32% and 35%
Total Cell Count [1, 5]: 713 and 727
Population Apoptotic (%) [1, 6]: 37% and 50%
Population Fragmented Nuclei (%) [1, 6]: 4%
Population Healthy Nuclei (%) [1, 6]: 84% and 85%
Population Hoechst High Intensity Objects (%) [1, 6]: 5% and 6%
Population Membrane Permeable-Phenotype (%) [1, 6]: 4% and 3%
Population Mitochondria Different-Phenotype (%) [1, 6]: 3%
Population Mitotic Cells (%) [1, 6]: 62% and 50%
Population Normal (%) [1, 6]: 94% and 93%
Population Pyknosed Nuclei (%) [1, 6]: 10% and 9%
Population Tubulin-Different-Phenotype (%) [1, 6]: 17% and 19%
Total Cell Count [1, 6]: 1049 and 883
Population Apoptotic (%) [1, 7]: 42% and 69%
Population Fragmented Nuclei (%) [1, 7]: 3% and 5%
Population Healthy Nuclei (%) [1, 7]: 92% and 90%
Population Hoechst High Intensity Objects (%) [1, 7]: 4% and 3%
Population Membrane Permeable-Phenotype (%) [1, 7]: 1%
Population Mitochondria Different-Phenotype (%) [1, 7]: 2% and 3%
Population Mitotic Cells (%) [1, 7]: 57% and 30%
Population Normal (%) [1, 7]: 95% and 96%
Population Pyknosed Nuclei (%) [1, 7]: 3% and 4%
Population Tubulin-Different-Phenotype (%) [1, 7]: 14% and 15%
Total Cell Count [1, 7]: 757 and 769
Population Apoptotic (%) [1, 8]: 19% and 24%
Population Fragmented Nuclei (%) [1, 8]: 9% and 7%
Population Healthy Nuclei (%) [1, 8]: 85% and 87%
Population Hoechst High Intensity Objects (%) [1, 8]: 7%
Population Membrane Permeable-Phenotype (%) [1, 8]: 3% and 4%
Population Mitochondria Different-Phenotype (%) [1, 8]: 0% and 1%
Population Mitotic Cells (%) [1, 8]: 80% and 75%
Population Normal (%) [1, 8]: 92%
Population Pyknosed Nuclei (%) [1, 8]: 4%
Population Tubulin-Different-Phenotype (%) [1, 8]: 10% and 11%
Total Cell Count [1, 8]: 2441 and 1608
Population Apoptotic (%) [1, 9]: 38% and 32%
Population Fragmented Nuclei (%) [1, 9]: 11%
Population Healthy Nuclei (%) [1, 9]: 86% and 85%
Population Hoechst High Intensity Objects (%) [1, 9]: 6% and 5%
Population Membrane Permeable-Phenotype (%) [1, 9]: 1% and 0%
Population Mitochondria Different-Phenotype (%) [1, 9]: 2%
Population Mitotic Cells (%) [1, 9]: 61% and 67%
Population Normal (%) [1, 9]: 93% and 94%
Population Pyknosed Nuclei (%) [1, 9]: 2% and 3%
Population Tubulin-Different-Phenotype (%) [1, 9]: 8% and 7%
Total Cell Count [1, 9]: 1085 and 965
Population Apoptotic (%) [2, 4]: 47% and 27%
Population Fragmented Nuclei (%) [2, 4]: 6% and 9%
Population Healthy Nuclei (%) [2, 4]: 65% and 67%
Population Hoechst High Intensity Objects (%) [2, 4]: 0%
Population Membrane Permeable-Phenotype (%) [2, 4]: 5% and 7%
Population Mitochondria Different-Phenotype (%) [2, 4]: 0%
Population Mitotic Cells (%) [2, 4]: 52% and 72%
Population Normal (%) [2, 4]: 100%
Population Pyknosed Nuclei (%) [2, 4]: 27% and 23%
Population Tubulin-Different-Phenotype (%) [2, 4]: 9% and 6%
Total Cell Count [2, 4]: 145 and 189
Population Apoptotic (%) [2, 5]: 55% and 72%
Population Fragmented Nuclei (%) [2, 5]: 9% and 14%
Population Healthy Nuclei (%) [2, 5]: 78% and 77%
Population Hoechst High Intensity Objects (%) [2, 5]: 0%
Population Membrane Permeable-Phenotype (%) [2, 5]: 2%
Population Mitochondria Different-Phenotype (%) [2, 5]: 0%
Population Mitotic Cells (%) [2, 5]: 44% and 27%
Population Normal (%) [2, 5]: 100%
Population Pyknosed Nuclei (%) [2, 5]: 11% and 8%
Population Tubulin-Different-Phenotype (%) [2, 5]: 7% and 6%
Total Cell Count [2, 5]: 244 and 215
Population Apoptotic (%) [2, 6]: 60% and 48%
Population Fragmented Nuclei (%) [2, 6]: 13% and 7%
Population Healthy Nuclei (%) [2, 6]: 60% and 70%
Population Hoechst High Intensity Objects (%) [2, 6]: 0%
Population Membrane Permeable-Phenotype (%) [2, 6]: 7%
Population Mitochondria Different-Phenotype (%) [2, 6]: 1% and 0%
Population Mitotic Cells (%) [2, 6]: 40% and 51%
Population Normal (%) [2, 6]: 100%
Population Pyknosed Nuclei (%) [2, 6]: 26% and 21%
Population Tubulin-Different-Phenotype (%) [2, 6]: 14% and 9%
Total Cell Count [2, 6]: 150 and 188
Population Apoptotic (%) [2, 7]: 59% and 70%
Population Fragmented Nuclei (%) [2, 7]: 8% and 17%
Population Healthy Nuclei (%) [2, 7]: 82% and 74%
Population Hoechst High Intensity Objects (%) [2, 7]: 0%
Population Membrane Permeable-Phenotype (%) [2, 7]: 2% and 3%
Population Mitochondria Different-Phenotype (%) [2, 7]: 0%
Population Mitotic Cells (%) [2, 7]: 40% and 29%
Population Normal (%) [2, 7]: 99%
Population Pyknosed Nuclei (%) [2, 7]: 9% and 8%
Population Tubulin-Different-Phenotype (%) [2, 7]: 4% and 8%
Total Cell Count [2, 7]: 232 and 213
Population Apoptotic (%) [2, 8]: 67% and 60%
Population Fragmented Nuclei (%) [2, 8]: 17% and 16%
Population Healthy Nuclei (%) [2, 8]: 53% and 65%
Population Hoechst High Intensity Objects (%) [2, 8]: 0%
Population Membrane Permeable-Phenotype (%) [2, 8]: 4% and 6%
Population Mitochondria Different-Phenotype (%) [2, 8]: 0%
Population Mitotic Cells (%) [2, 8]: 32% and 40%
Population Normal (%) [2, 8]: 99% and 100%
Population Pyknosed Nuclei (%) [2, 8]: 28% and 17%
Total Cell Count [2, 8]: 170 and 199
Population Apoptotic (%) [2, 9]: 56% and 44%
Population Fragmented Nuclei (%) [2, 9]: 9% and 24%
Population Healthy Nuclei (%) [2, 9]: 81% and 71%
Population Hoechst High Intensity Objects (%) [2, 9]: 0%
Population Membrane Permeable-Phenotype (%) [2, 9]: 2% and 1%
Population Mitochondria Different-Phenotype (%) [2, 9]: 0%
Population Mitotic Cells (%) [2, 9]: 43% and 55%
Population Normal (%) [2, 9]: 100%
Population Pyknosed Nuclei (%) [2, 9]: 9% and 3%
Population Tubulin-Different-Phenotype (%) [2, 9]: 10% and 8%
Total Cell Count [2, 9]: 239 and 229
Population Apoptotic (%) [3, 4]: 33% and 84%
Population Hoechst High Intensity Objects (%) [3, 4]: 0%
Population Membrane Permeable-Phenotype (%) [3, 4]: 4% and 3%
Population Mitochondria Different-Phenotype (%) [3, 4]: 0% and 4%
Population Normal (%) [3, 4]: 100%
Population Tubulin-Different-Phenotype (%) [3, 4]: 81% and 83%
Total Cell Count [3, 4]: 114 and 143
Population Apoptotic (%) [3, 5]: 60% and 58%
Population Healthy Nuclei (%) [3, 5]: 36% and 74%
Population Hoechst High Intensity Objects (%) [3, 5]: 0%
Population Mitochondria Different-Phenotype (%) [3, 5]: 14% and 0%
Population Mitotic Cells (%) [3, 5]: 40% and 41%
Population Normal (%) [3, 5]: 100%
Population Pyknosed Nuclei (%) [3, 5]: 26% and 19%
Population Tubulin-Different-Phenotype (%) [3, 5]: 71% and 58%
Population Apoptotic (%) [3, 6]: 60% and 90%
Population Hoechst High Intensity Objects (%) [3, 6]: 0%
Population Membrane Permeable-Phenotype (%) [3, 6]: 4% and 3%
Population Mitochondria Different-Phenotype (%) [3, 6]: 0% and 2%
Population Normal (%) [3, 6]: 99% and 100%
Population Pyknosed Nuclei (%) [3, 6]: 3% and 12%
Population Tubulin-Different-Phenotype (%) [3, 6]: 76% and 90%
Total Cell Count [3, 6]: 131 and 182
Population Apoptotic (%) [3, 7]: 66% and 87%
Population Healthy Nuclei (%) [3, 7]: 32% and 62%
Population Hoechst High Intensity Objects (%) [3, 7]: 0%
Population Mitochondria Different-Phenotype (%) [3, 7]: 10% and 0%
Population Mitotic Cells (%) [3, 7]: 33% and 12%
Population Normal (%) [3, 7]: 100%
Population Pyknosed Nuclei (%) [3, 7]: 19% and 29%
Population Tubulin-Different-Phenotype (%) [3, 7]: 70% and 66%
Population Apoptotic (%) [3, 8]: 75% and 76%
Population Healthy Nuclei (%) [3, 8]: 32% and 82%
Population Hoechst High Intensity Objects (%) [3, 8]: 0%
Population Membrane Permeable-Phenotype (%) [3, 8]: 5% and 1%
Population Mitochondria Different-Phenotype (%) [3, 8]: 2% and 1%
Population Mitotic Cells (%) [3, 8]: 25% and 23%
Population Normal (%) [3, 8]: 99% and 100%
Population Pyknosed Nuclei (%) [3, 8]: 3% and 10%
Population Tubulin-Different-Phenotype (%) [3, 8]: 89% and 92%
Population Apoptotic (%) [3, 9]: 100% and 80%
Population Hoechst High Intensity Objects (%) [3, 9]: 0%
Population Membrane Permeable-Phenotype (%) [3, 9]: 16% and 14%
Population Mitochondria Different-Phenotype (%) [3, 9]: 16% and 6%
Population Mitotic Cells (%) [3, 9]: 0% and 20%
Population Normal (%) [3, 9]: 100% and 99%
Population Pyknosed Nuclei (%) [3, 9]: 23% and 35%
Population Tubulin-Different-Phenotype (%) [3, 9]: 50% and 68%
